In ChEMBL document CHEMBL4513216, “Probing the Open Global Health Chemical Diversity Library for Multistage-Active Starting Points for Next-Generation Antimalarials” (ACS Infect Dis, 2020):

assay: Toxicity liver stage against HepG2, at 10uM; format: cell-based; set-up: test concentration 10 uM, cell line HepG2-A16-CD81EGFP; settings: human, HepG2-A16-CD81EGFP cells; read-out: INHIBITION
Procedure, shortened: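 Uninfected HepG2-A16-CD81EGFP cells, 3 × 10^3 per well, 1536-well, plated on prespotted compound at 10 μM final, parasite-free screening media added to match infected plates; puromycin 10 μM positive, DMSO 0.5% negative; run in parallel with 48 h PbLuc assay at 37 °C, 5% CO2; viability by CellTiter-Glo luminescence, normalized to controls.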

SMILES | cytotoxicity at 10 µM [%]
CCCN(CCC)c1nc(N)nc(-c2cc(Cl)ccc2OC)n1 | 7.43
Cc1ccc2[nH]c(CO[C@H]3CN(C(=O)C4CC4)C[C@H]3F)nc2c1 | -11.6
FC(F)(F)Oc1cccc(CNC[C@H]2Cn3ccnc3CO2)c1 | 2.21
Cn1c(C(=O)NCC2(N)CCCC2)cc2ccccc21 | 7.8
O=C1Nc2ccccc2/C1=C1\CCCN1 | 5.02
CC(C)Cc1nc(OCC(=O)O)c(C#N)c2c1CCCC2 | -6.14
CC(C)NC(=O)NCCn1cnc(C2CCCC2)cc1=O | -0.373
Cc1csc(C(=O)N2CCC(S(C)(=O)=O)CC2)c1 | 2.7
Cn1nc(CN2CCCC2)c2c1CN(C(=O)c1cnccn1)CC2 | -147
O=C1CC(C2CCCCC2)c2c(n(C3CCCC3)[nH]c2=O)N1 (stereo not given) | -5.01
CCCC(=O)Nc1sc(C(=O)OCC)c(C)c1C#N | 8.29
O=C(c1ccco1)N1CCOCC2(C1)CN(c1ccccc1)C(=O)CO2 (stereo not given) | -10.1
O=C(C1CCOCC1)N1CCO[C@H]2[C@@H](OCc3ccncc3)CC[C@@H]21 | 5.54
Cc1cc(C(F)(F)F)nn1CCCNC(=O)C1CCCC1 | -4.93
Cc1cc2c(cc1NC(N)=O)OCO2 | 3.13
COc1cccc(CNCc2cccc(Cl)c2)c1O | 1.29
O=C(NC1CC1)c1ccn(COc2c(Cl)cccc2Cl)n1 | 7.36
COc1ccc(OC)c(C(C)Nc2nc3c(C)nn(C)c3c(=O)n2C)c1 (stereo not given) | -15
COc1cccc(F)c1CN1CCC(c2nc(C)cc(C)n2)C1 (stereo not given) | 6.83
CN1C[C@H](c2ccccc2)[C@H]2CN(C(=O)Cc3cccc(O)c3)CC[C@H]21 | 4.98
COc1ccc(OC)c([C@@H]2N[C@H](c3nccs3)Cc3ccsc32)c1 | 12.6
Cc1cccc(CN2CCCC(c3nccs3)C2)n1 (stereo not given) | 8.38

SMILES | cytotoxicity at 10 µM [%]
CN1C[C@@H](C(=O)N2CCCOCC2)[C@@]2(CCc3ccccc3C(=O)N2)C1 | 8.64
CSCC[C@H]1CN2CCC[C@H]2CN1Cc1coc2ccc(C)cc2c1=O | -1.04
Cc1nccc(C2CCCCN2Cc2cccc(F)c2)n1 (stereo not given) | -11.6
NC(=O)C1CN(Cc2c[nH]cn2)CCN(C2CCOCC2)C1 (stereo not given) | 3.83
COc1cc(Cl)c(NC(=O)c2cc3c([nH]c2=O)CCCC3=O)cc1OC | -5.21
COCc1c(Br)cccc1NC(=O)N(C)CCO | -9.95
O=S(=O)(c1ccccc1N1CC(n2cccn2)C1)C(F)(F)F | 6.68
CC(C)OCCC1CCCCN1S(N)(=O)=O (stereo not given) | 7.36
CC(C)(C)CC(=O)NCC1CCCS1 (stereo not given) | 11.2
CC(=O)N1CCN(CCNC(=O)NC(C)Cn2ccnc2)CC1 (stereo not given) | 5.74
CCN(Cc1cnn(C)c1)S(=O)(=O)c1ccc(NC(C)=O)cc1 | 3.59
Cn1cc(C2CCCN2C(=O)COC2CCCCC2)cn1 (stereo not given) | -8.79
CC(C#N)CSc1ccccc1NCC(=O)NC(C1CC1)C1CC1 (stereo not given) | 14.5
COC(=O)CCNC(=O)c1cccc(C(=O)N(C)c2ccccc2)c1 | -2.69
CC(C)c1nnc2n1CC(CNCc1nc3ccccc3s1)CC2 (stereo not given) | 13
CC(C)C(NC(=O)NCC1CC1)c1nnc2n1CCC2 (stereo not given) | -7.44
COc1ncnc(N(C)C)c1NC(=O)Cc1cc(F)ccc1F | -2.67
COc1ccc(NC(=O)C(C)(C)C)cc1OCc1cccnc1 | -41.1
Cc1cn2nc(N3CCCC3C(=O)N3CCSCC3)sc2n1 (stereo not given) | 10.9
O=C(COCc1ccccc1)Nc1ccccn1 | -27.7
CCOCc1ccc(NC(=O)N2CCCC2c2nncn2C)cc1 (stereo not given) | 6.53
CC1CCN(S(=O)(=O)N2Cc3ccccc3C[C@H]2C(N)=O)CC1 | -6.64

SMILES | cytotoxicity at 10 µM [%]
CC(C)Oc1ncccc1CNC(=O)NC(C)c1cccs1 (stereo not given) | -2.3
O=C(CC1CCCO1)NCCCC(=O)Nc1ccc(Cl)cc1 (stereo not given) | 2.91
CCn1cc(NC(=O)NCC2(N3CCOCC3)CCSC2)cn1 (stereo not given) | -17.1
Cc1ccccc1C(=O)NCc1ccc(N2CCNC(=O)C2)c(F)c1 | -13.8
O=C1CC2(CCCCC2)CC(=O)N1CC(O)COCc1ccc(Cl)cc1 (stereo not given) | -1.04
CCOc1cc(CN(C)CCOC)ccc1OC(F)F | -13.7
Cn1cc(CN2CCc3onc(C(=O)Nc4cccnc4)c3C2)cn1 | 4.22
O=C(c1ccoc1)N1CC[C@@H]2[C@H]1CCC(=O)N2c1ccccc1 | -0.362
CN(Cc1nc(-c2cccs2)no1)Cc1nc2c(s1)CCCC2 | 3.01
CCc1noc(CN(C)C(=O)C2COc3ccccc3C2)n1 (stereo not given) | 1.3
CCc1nnc(CN(CC)C(=O)C2CC(=O)N(C3CCCC3)C2)o1 (stereo not given) | -2.57
CN(CCc1cn[nH]c1)C(=O)C(c1ccc(F)cc1)N(C)C (stereo not given) | -19.5
O=C(NCCn1ccnc1C1CCOC1)c1cccnc1 (stereo not given) | -0.757
Cc1ccc(F)cc1S(=O)(=O)N1C[C@@H](C)[C@@](C)(O)C1 | -0.784
NC(=O)c1ccnc(N2CCCC(CO)(Cc3ccc(F)cc3)C2)c1 (stereo not given) | 14.1
COCC1CCCN(C(=O)c2ccc(N(C)Cc3cnn(C)c3)nc2)C1 (stereo not given) | -3.97
CN(CCc1ccccc1)Cc1nc(Cc2cccc(F)c2)no1 | 0.276
COCCN1CCC(CN(Cc2ccncc2)C2CCC2)CC1 | -2.33
CCc1nccn1CCCn1ccnc1-c1[nH]cnc1C | 10
Cc1cccc(C)c1OC1CN(C(=O)C2CCCN(C(=O)N(C)C)C2)C1 (stereo not given) | -0.545
CCOc1ccc2[nH]c(=O)c(CN3CCC(n4cnnc4)CC3)cc2c1 | -0.966
Cc1nc(CNC2CC(=O)N(CCc3cccc(Cl)c3)C2)c[nH]1 (stereo not given) | -133

SMILES | cytotoxicity at 10 µM [%]
CNC(=O)C1CCCN1c1nc(C)c2ccccc2n1 (stereo not given) | 10.4
Cc1cc(C(=O)N2CCC3(CC2)CN(CCN(C)C)C(=O)O3)nc(C)n1 | 2.92
CS(=O)(=O)c1ccc(CC(=O)N2CCN3CCNC(=O)C3C2)cc1 (stereo not given) | -3.34
CCC(C)N(Cc1ccncc1)C(=O)CCSC (stereo not given) | -0.146
O=C(O)[C@]12CCCN(Cc3ccccn3)[C@@H]1CCN(c1cnccn1)C2 | 2.12
COCCn1ccnc1C1CCCN(c2cc(OC)nc(N)n2)C1 (stereo not given) | 11.2
CC(=O)Nc1ccc(S(=O)(=O)Nc2c(F)cccc2F)cc1 | 12.6
COc1cccc(CCC2CCCN(C(=O)c3ccccn3)C2)c1 (stereo not given) | -0.237
CC(C)Cc1cc(C(=O)N2CC(OCc3ccccc3F)C2)n(C)n1 | 8.92
Fc1ccccc1C(CNc1ccncn1)N1CCCC1 (stereo not given) | 2.84
COc1cccc([C@@H]2CCN(Cc3cn(C)c4ccccc34)C[C@H]2O)c1 | 14.7
CCc1nc(N)nc(NCc2cnn3cccnc23)c1C | 52.5
O=C1NCCN(C(=O)c2cn3ccsc3n2)C1c1cccc(F)c1 (stereo not given) | -5.18
Cc1csc2c(N3CCC(NCCCc4ccncc4)CC3)ncnc12 | -1.54
Clc1ccccc1C1(c2ccnc(CC3CC3)n2)CCNCC1 | -10.3
CN(C)Cc1ccc(C2CCCCN2C(=O)c2cccc(CO)n2)cc1 (stereo not given) | -16.9
O=C(O)C1(Cc2ccccc2Cl)CCN(c2ncccc2F)CC1 | -12.3
O=C(NC[C@@H]1CCCN1)c1cc(COc2cccc(C(F)(F)F)c2)[nH]n1 | -8.31
CC(C)(C)c1cc(CN2CC[C@@H](NC(=O)c3cccnc3)[C@H](O)C2)n[nH]1 | -13.2
CN1CCOC(CN(C(=O)CCc2ccco2)c2nccs2)C1 (stereo not given) | -16.1
Cc1nnc2n1CCN(CCS(=O)(=O)c1ccc(Cl)cc1)C2 | -4.53
CCc1nc(CN2CCCN(C(=O)CC(C)OC)CC2)cs1 (stereo not given) | -24.7

SMILES | cytotoxicity at 10 µM [%]
O=C(CCOc1ccc(Br)cc1)N1CCN(c2cnccn2)CC1 | 0.207
COc1ccc(F)cc1CN1CCCC1Cn1nc(C)nc1C (stereo not given) | -2.41
CCc1nc(C2CCCN(C(=O)c3ccc(O)nc3)C2)no1 (stereo not given) | -11.7
COc1ccc(CC(=O)N2CCCC2Cn2cc(C)cn2)c(OC)c1 (stereo not given) | -18
Cc1nc(CN2CCCN(C(=O)COCC3CC3)CC2)cs1 | -11
CC(C(N)=O)N(C)CCCc1cc(-c2ccccc2)no1 (stereo not given) | -5.01
O=C(NCCOc1ccc(Cl)cc1)N1CCS(=O)(=O)CC1 | 0.89
COc1ccc(COCC(O)CNC(=O)c2cnc(C)cn2)cc1 (stereo not given) | -2
Cc1csc(CNC(=O)NCCc2ccc3c(c2)OCCO3)n1 | 4.74
CCc1cc2cc(OC)c(OC)cc2nc1SCCN1CCCCC1 | -4.82
COc1ccccc1CN(CCCn1ccnc1)CC1CCOC1 (stereo not given) | 11
O=C(Nc1cnccn1)[C@@H]1CC[C@@H]2[C@@H](CCN2Cc2nccs2)O1 | -136
CC[C@H]1N(C)CCC[C@]12CCC(=O)N2Cc1ccncc1 | 7.99
Cc1cccc(CN2C[C@@H]3CN(C(=O)c4cnccn4)C[C@@H]3C2=O)n1 | 3.14
CS(=O)(=O)NC[C@H]1OC[C@@H]2CCN(CCc3ccccc3)C[C@@H]21 | -4.67
O=S(=O)(N1CCCC1)N1C[C@@H](c2cccc(F)c2)[C@@H]2NCCCCC[C@H]21 | -25
COc1cccc(CN2CCC3(CCN(C(=O)[C@H]4CCCO4)CC3)C2)c1 | 6.57
COCCN1C[C@@H]2[C@@H](OC)CCN(Cc3cccc(C)n3)[C@@H]2C1 | -9.41
CN(Cc1ccco1)C1CCC12CCN(C(=O)C1CCOCC1)CC2 (stereo not given) | -2.92
O=C1CN(C(=O)C2CCC3(CC2)CNC(=O)c2ccccc2O3)CCN1 (stereo not given) | -11.6
CN(C)C(=O)NCc1cc2n(n1)CCN(CC1[C@H]3CNC[C@@H]13)C2 (stereo not given in full) | -27.7
O=C(NCC1CC1)[C@H]1C[C@H]2CN(S(=O)(=O)Cc3ccccc3)C[C@@H]1O2 | 7.56
